{"source": "ChEMBL document CHEMBL1151224", "about": "“Geranylgeraniol-type diterpenoids, boletinins A-J, from Boletinus cavipes as inhibitors of superoxide anion generation in macrophage cells” (J Nat Prod, 2004)", "key": {"[1]": {"biological_target": "T1, Xanthine dehydrogenase/oxidase (Homo sapiens, UniProt P47989)", "T1 sequence (P47989 whole entry)": "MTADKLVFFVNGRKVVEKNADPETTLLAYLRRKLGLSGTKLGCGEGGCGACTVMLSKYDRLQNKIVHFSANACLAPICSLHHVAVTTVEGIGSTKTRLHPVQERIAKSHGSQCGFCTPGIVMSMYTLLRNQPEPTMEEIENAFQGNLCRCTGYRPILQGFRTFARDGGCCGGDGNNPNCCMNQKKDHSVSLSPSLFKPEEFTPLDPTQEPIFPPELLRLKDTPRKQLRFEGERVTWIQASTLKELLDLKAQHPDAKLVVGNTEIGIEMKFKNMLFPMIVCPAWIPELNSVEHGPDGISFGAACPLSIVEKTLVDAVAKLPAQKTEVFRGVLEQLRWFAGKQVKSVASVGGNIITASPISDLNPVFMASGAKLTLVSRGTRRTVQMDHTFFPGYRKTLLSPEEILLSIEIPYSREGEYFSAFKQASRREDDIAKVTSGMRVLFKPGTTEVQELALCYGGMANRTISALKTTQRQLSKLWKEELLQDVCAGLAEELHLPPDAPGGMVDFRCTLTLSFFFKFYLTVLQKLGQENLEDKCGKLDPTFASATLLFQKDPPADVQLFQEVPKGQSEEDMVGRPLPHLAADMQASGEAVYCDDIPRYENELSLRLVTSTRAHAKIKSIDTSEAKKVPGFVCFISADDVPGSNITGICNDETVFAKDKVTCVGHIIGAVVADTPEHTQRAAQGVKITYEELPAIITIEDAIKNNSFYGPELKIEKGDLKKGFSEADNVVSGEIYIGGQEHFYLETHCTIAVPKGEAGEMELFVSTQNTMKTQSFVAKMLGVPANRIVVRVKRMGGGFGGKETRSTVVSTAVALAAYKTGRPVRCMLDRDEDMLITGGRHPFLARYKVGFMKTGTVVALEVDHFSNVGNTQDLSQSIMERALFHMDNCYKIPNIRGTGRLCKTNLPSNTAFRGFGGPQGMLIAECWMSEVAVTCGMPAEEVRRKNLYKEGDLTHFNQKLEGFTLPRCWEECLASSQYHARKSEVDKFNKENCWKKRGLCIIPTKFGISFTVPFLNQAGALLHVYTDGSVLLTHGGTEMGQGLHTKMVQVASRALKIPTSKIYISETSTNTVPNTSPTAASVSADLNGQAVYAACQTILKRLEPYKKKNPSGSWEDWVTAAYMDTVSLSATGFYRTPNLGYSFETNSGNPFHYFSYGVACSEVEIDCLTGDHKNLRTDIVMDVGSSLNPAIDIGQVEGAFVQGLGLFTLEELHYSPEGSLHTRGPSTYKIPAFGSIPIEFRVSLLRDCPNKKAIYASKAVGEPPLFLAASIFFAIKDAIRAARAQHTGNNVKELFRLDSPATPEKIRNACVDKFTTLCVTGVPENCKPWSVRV", "test": "Inhibition of XOD at 25 uM relative to control"}, "Macrophage [2]": {"test_system": "Macrophage", "test": "Radical scavenging activity in CD mouse macrophages assessed as inhibition of superoxide anion generation at 50 uM relative to control", "type": "functional", "in_short": "(§1)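 Superoxide anion (O2•-) generation was measured in macrophage cells stimulated with the tumor promoter 12-O-tetradecanoylphorbol-13-acetate (TPA), and test samples were evaluated for suppression of this TPA-induced generation.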"}, "[3]": {"test": "Cytotoxicity against CD mouse macrophages assessed as cell viability at 50 uM by trypan blue exclusion test", "type": "cell-based, Macrophage", "settings": "read-out: Activity"}, "Macrophage [4]": {"test_system": "Macrophage", "test": "Radical scavenging activity in CD mouse macrophages assessed as inhibition of superoxide anion generation at 25 uM relative to control", "type": "functional", "in_short": "as §1"}, "[5]": {"biological_target": "T1, Xanthine dehydrogenase/oxidase", "test": "Inhibition of XOD at 125 uM relative to control"}}, "data": [{"smiles": "O=c1c(O)c(-c2ccc(O)c(O)c2)oc2cc(O)cc(O)c12", "note": "[QUERCETIN]", "values": [{"measurement": "inhibition at 25 µM", "setting": "[1]", "value": 31, "unit": "%"}, {"measurement": "inhibition at 50 µM", "setting": "Macrophage [2]", "value": 28, "unit": "%"}, {"measurement": "viability at 50 µM", "setting": "[3]", "value": 101, "unit": "%"}, {"measurement": "inhibition at 25 µM", "setting": "Macrophage [4]", "value": 19, "unit": "%"}, {"measurement": "inhibition at 125 µM", "setting": "[5]", "value": 72, "unit": "%"}]}]}
